According to PubChem BioAssay AID488914 (Broad Institute, 2010):
Results filed as inconclusive are left out. Active and inactive are the calls of the source.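 The calls were made as follows: active = compounds raising caspase signal whose fitted half-maximal concentration lies at or below their highest valid tested dose; inconclusive = flat curve at 30 to 70% activity, or unreliable fit; inactive = the rest.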

tested on: MEWO cells TSA-primed, caspase-Glo luminescence, 3 h; assay: Caspase-Glo signal, A1-expressing MEWO cells – cell-based, Trichostatin A priming, dry powder, A1 (Bcl2-A1) inhibitor project, dose response (AID 488914); conditions: not given
Outline: (§1)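 Test system: Human MEWO cells with A1 expression, Trichostatin A primed | Technique: Caspase-Glo luminescence, reagent diluted 1:1 in 50 mM HEPES | Medium: RPMI-1640 plus 10% FBS | Read-out: Caspase activity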

Row | Structure (SMILES) | AC50
1 | Cc1c(CCOC(=O)c2ccc(N3CCOCC3)c([N+](=O)[O-])c2)sc[n+]1CC#N | 13.1 µM
2 | COc1ccc(N(C(=O)CCl)C(C(=O)NCCc2ccccc2)c2cccs2)cc1Cl (stereo not given) | 10.6 µM
3 | C/C1=C/C(=O)O[C@@H]2C[C@@H](CC[C@H](C)/C=C\CC1)O[C@@](O)(C1CSC(=O)N1)C2 (stereo not given in full) | 0.632 µM
4 | Cc1cc(C(=O)CCl)c(C)n1CCc1ccc(Cl)cc1 | 77.8 µM
5 | CCOC(=O)CSC1=N/C(=C/c2ccc(-n3cncn3)cc2)C(=O)N1C(C)=O | 4.12 µM
6 | CC(=O)N[C@H]1[C@H](O[C@H]2CC[C@@]3(C)C(CC[C@]4(C)C3CC=C3[C@@H]5CC(C)(C)CC[C@]5(C(=O)OC5OCC(O)C(O)C5O)C(O)C[C@]34C)C2(C)C)O[C@H](COC2OCC(O)C(OC3OCC(O)C(O)C3O)C2O)[C@@H](O[C@@H]2O[C@@H](C)[C@H](O)[C@@H](O)[C@H]2O[C@@H]2O[C@@H](C)[C@H](O)[C@@H](O)[C@H]2O)[C@@H]1O (stereo not given in full) | 6.81 µM
7 | CC(C)(C)n1nc(-c2ccc(Cl)cc2)c2c(N)ncnc21 | > 135 µM (inactive)
8 | Cc1ccc(Sc2c([N+](=O)[O-])c(=O)n(C)c3ccccc23)cc1 | 16.8 µM
9 | C=C1[C@@H](C)[C@H]2[C@H](Cc3ccccc3)NC(=O)[C@]23OC(=O)/C=C\[C@H](O)CCC[C@@H](C)C/C=C/[C@H]3[C@@H]1O | 2.29 µM
10 | COc1cccc(C(=O)C(C#N)=C(SC)SC)c1 | 0.92 µM
11 | O=C(Oc1cccc(/C=N/Nc2nc(Nc3ccccc3)nc(N3CCOCC3)n2)c1)c1ccco1 | 6.87 µM

tested on: not listed separately; assay: as above; conditions: MEWO cells TSA-primed, caspase-Glo luminescence, 3 h; at 135 µM (top of the series)
Outline: as §1

Row | Structure (SMILES) | caspase activation
12 | Nc1nc(F)nc2c1ncn2[C@@H]1O[C@H](CO)[C@@H](O)[C@H]1O | -2.16% (inactive)
13 | Cc1ccc(CS(=O)(=O)c2ncc(Cl)c(C(=O)Nc3nnc(C(C)C)s3)n2)cc1 | -9.39% (inactive)
14 | O=C(CCl)N=c1sccn1Cc1ccccc1Cl | 3.57% (inactive)
15 | C=C1[C@@H](C)[C@H]2[C@H](Cc3ccccc3)NC(=O)[C@]23[C@H](OC(C)=O)/C=C/[C@](C)(O)C(=O)[C@@H](C)C/C=C/[C@H]3[C@@H]1O | 5.7% (inactive)
16 | CCSc1nnc(NC(=O)c2nc(S(=O)(=O)Cc3ccc(F)cc3)ncc2Cl)s1 | -10.5% (inactive)
17 | Cn1c(=NC(=O)CCl)sc2ccccc21 | -6.3% (inactive)
18 | COc1cc(/C=C(/C#N)c2nc3ccccc3[nH]2)ccc1OCC(=O)Nc1ccccc1C(C)C | 2.25% (inactive)
19 | CCc1nnc(NC(=O)c2nc(S(=O)(=O)Cc3ccccc3)ncc2Cl)s1 | -6.87% (inactive)
20 | Cc1cccc(CS(=O)(=O)c2ncc(Cl)c(C(=O)Nc3nnc(C(C)C)s3)n2)c1 | -9.05% (inactive)
